In the library only some 2.7% were active in any assay of this set; here they are far more common.
Yeast life ext: yeast lifespan extension; S. cerevisiae growth with nicotinamide, OD615; deaD strain in restrictive glucose medium; inhibition of the nicotinamide effect, % at 10 µM; hit rate 0.68% among 130,000;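 active = inhibition above a set limit, placed 3 SD over the median of all compounds, cut at about 26% in these data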;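 also: 0% = nicotinamide-treated wells and 100% = cells grown without nicotinamide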
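assay system = DeaD-strain S. cerevisiae | measured by = absorbance at 615 nm | probe or stimulus = nicotinamide 1.5 mM | buffer or medium = CSMM-D glucose medium, restrictive | times = 48 h at 30 °C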
Yeast growth inh: reduces growth of yeast BB579 in restrictive medium. hit rate 0.51% among 140,000. inhibition, % at 10 µM. S. cerevisiae BB579 growth, OD615, 48 h;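 active = inhibition above a set limit, 3 SD over the mean compound inhibition, cut at about 44% in these data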
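System: DeaD yeast strain BB579; buffer or medium: CSMM-D dextrose restrictive medium; technique: OD at 615 nm; schedule: 4 h cell preincubation, 48 h compound exposure, 30 °C humidified; doses: single 10 µM dose; controls: amphotericin B 10 µg/mL, positive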
RAM inhibit: blocks the yeast RAM network | S. cerevisiae dse1pr::URA3 reporter, 5-FOA growth OD615, 2 d; analog-sensitive cbk1-as2 kinase mutant strain | inhibition, % at 50 µM | hit rate 1.8% among 190,000 | AID 868;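 active = inhibition above a set limit, 3 SD over mean compound inhibition, cut at about 8.4% in these data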;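 also: 0% = DMSO-only wells with no growth and 100% = 10 µM 1-NA-PP1 full growth; inhibition rescues growth on 5-FOA so higher OD means more RAM inhibition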
sdo1 growth: compounds rescuing growth of sdo1-depleted yeast, bone marrow failure model; z-score at 10 µM; S. cerevisiae sdo1-depleted JHY4D growth rescue, OD600 30 h; active compounds read high; pdr5 snq2 efflux-pump mutant strain; hit rate 0.21% among 140,000;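 active = z-score above 3 at both the 24 hr and the 30 hr optical density reads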;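 also: z-score against mean and SD of all compound wells on the same plate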
RAM 5-FOA: restores 5-FOA growth of efflux-deficient yeast; AID 1305; 1,200 tested, under 10 active; S. cerevisiae efflux-deficient reporter strain, 5-FOA growth OD615, 2 days; max inhibition, %; shares compounds with RAM inhibit; call rule not given here;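 also: plate controls were vehicle for no effect and reference inhibitor for full effect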
* hit, by the source's call; x = no result shown.

SMILES	Yeast life ext	Yeast growth inh	RAM inhibit	sdo1 growth	RAM 5-FOA
CC(=O)O/N=C/c1c(C)c(C=O)n2ccccc12	x	x	1.5	x	x
C=CCSc1nc(-c2ccc(OC)cc2)c(C#N)c(=O)n1CC=C	x	x	11.9*	x	2.4
CC(C)(C)NS(=O)(=O)c1ccc(CCC(=O)Nc2cc(Cl)ccc2Oc2ccccc2)cc1	-12.7	-7.7	2.2	-0.15	x
CN(C)S(=O)(=O)c1cc(NC(=O)COC(=O)Cc2ccc(Br)cc2)ccc1Cl	4.1	-37.6	11.8*	-0.51	1.3
Cc1cc(C(=O)COc2ccc(Cl)cc2Br)c(C)n1C	x	x	11.7*	x	2.6
CCOC(=O)Cn1c(=NC(=O)CN2C(=O)CCC2=O)sc2cc(S(N)(=O)=O)ccc21	3.8	-35.9	1.1	1.25	x
Cn1cc(CN2CCN(Cc3ccccc3)CC2)c(-c2cccc(Cl)c2)n1	x	x	2.8	x	x
CC(NC(=S)NCc1ccc(F)cc1)C12CC3CC(CC(C3)C1)C2 (stereo not drawn)	x	x	6.2	x	x
CCOc1cc(-c2nc(C)c(C(C)=O)n2O)ccc1OCC(=O)Nc1ccccc1	x	x	5.1	x	x
CC(C)(C)OC(=O)NCCCCCNC(=O)c1[nH]cnc1C(=O)N[C@@H](Cc1ccccc1)C(=O)OCc1ccccc1	x	x	12.8*	x	7.0
COc1cc2c(=O)n(Cc3ccco3)c(=O)n(CC(=O)c3ccc(Br)cc3)c2cc1OC	-8.1	-66.3	11.7*	-1.76	1.9
CCN(CC)S(=O)(=O)c1cccc(NC(=O)COC(=O)C2CC3C=CC2C3)c1 (stereo not drawn)	x	x	6.9	x	x
COc1cc(/C=C(\C#N)c2ccccn2)ccc1OCc1ccc(Cl)cc1	2.6	-18.4	11.7*	0.53	2.6
O=C(CC(Nc1ccccc1Cl)C(=O)OCC(=O)c1cccs1)c1ccccc1 (stereo not drawn)	-3.4	-35.1	18.9*	-1.19	2.0
Cc1ccccc1OCCNc1cc(N2CCCCC2)ccc1[N+](=O)[O-]	2.0	-29.7	14.2*	-0.51	4.6
COc1ccc(N2CCN(S(=O)(=O)c3cccc(C(F)(F)F)c3)CC2)cc1	-5.4	-60.1	3.0	0.64	x
CCCCOc1ccc(C(=O)N/C(=C\c2cccc([N+](=O)[O-])c2)C(=O)OCCC)cc1	-6.3	-27.7	5.2	-1.58	x
Cc1ccc(OCCn2cc(/C=C(\C#N)C(=O)NCC3CCCO3)c3ccccc32)cc1 (stereo not drawn)	2.6	-56.0	14.0*	-0.41	6.5
COCC(C)n1c(SCc2ccc(OC)c(F)c2)nc2ccccc2c1=O (stereo not drawn)	x	x	14.2*	x	1.7
Cc1cc(C)nc(Sc2ncnc(N)c2[N+](=O)[O-])n1	x	x	1.6	x	x
Cc1cc(Cl)ccc1OCC(=O)N/N=C1\CCCc2ccccc21	-11.8	-1.2	15.0*	1.52	3.0
CCS(=O)(=O)c1ccc(-c2csc(-c3ccc(Cl)cc3)n2)c(Cl)c1Cl	-24.6	-22.8	11.5*	-0.58	3.2
CC1CCN(C(=O)C(C)c2ccc([N+](=O)[O-])cc2)CC1 (stereo not drawn)	x	x	3.3	x	x
COc1cccc(-c2nnc(SCC(=O)Nc3ccc(OC)c(OC)c3)n2N)c1	-6.6	-21.8	11.7*	1.44	3.2
COc1ccc(C)cc1NC(=O)Cn1cnc2sc(C)c(S(=O)(=O)N3CCOCC3)c2c1=O	3.3	-56.1	6.2	1.11	x
SMILES	Yeast life ext	Yeast growth inh	RAM inhibit	sdo1 growth	RAM 5-FOA
O=C(COC(=O)c1ccc2c(=O)n3c(nc2c1)CCC3)Nc1ccc(OC(F)F)cc1	x	x	12.7*	x	2.0
COc1ccc(C2CCCN2C(=S)Nc2cccc(C)c2)cc1OC (stereo not drawn)	x	x	-0.4	x	x
CCC(=O)NC(Nc1c(C)n(C)n(-c2ccccc2)c1=O)C(Cl)(Cl)Cl (stereo not drawn)	x	x	0.6	x	x
CC(=O)n1nc(-c2ccc(C)cc2)nc1NCc1ccc(F)cc1	x	x	4.3	x	x
CCCNS(=O)(=O)c1ccc(CCC(=O)Nc2cc(Cl)ccc2Oc2ccccc2)cc1	x	-30.5	11.6*	-0.71	5.2
O=C(CCC(=O)OCCCC(F)(F)C(F)(F)F)Nc1ccc(Cl)cc1Cl	-3.0	-58.1	29.2*	-0.21	2.9

Source: PubChem
